Three compounds from ChEMBL document CHEMBL1143842, “Efficacy of tachyplesin III, colistin, and imipenem against a multiresistant Pseudomonas aeruginosa strain” (Antimicrob Agents Chemother, 2007) can be followed below.

Values after ≈ are worked out from the molar mass of the structure shown. Active and inactive are the calls of the source.

In general, MIC refers to the smallest concentration in the dilution series that meets the test's criterion for growth inhibition. A low value points to greater potency.

For assay [1], the system named is Pseudomonas aeruginosa. Put plainly: Reduction of Pseudomonas aeruginosa ATCC 27853 infection induced IL6 levels in BALB/c mouse plasma after 24 hrs by ELISA. It is filed as functional, organism-based. In a few lines: (§1)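 Male BALB/c mice were infected i.v. with 2.0 × 10^7 CFU and treated i.v. immediately afterwards. Tail-vein plasma was sampled at 0, 6, 12, 24 and 48 h. IL-6 and TNF-α were measured by ELISA in duplicate, with sensitivity limits of 12 pg/ml and 0.05 ng/ml respectively.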
(In general: ELISA stands for enzyme-linked immunosorbent assay.)

Assay [2] has as its system Pseudomonas aeruginosa. Put plainly: Reduction of Pseudomonas aeruginosa ATCC 27853 infection induced endotoxin levels in BALB/c mouse plasma after 24 hrs by ELISA. It is filed as functional, organism-based.
The test system of assay [3] is Pseudomonas aeruginosa. Put plainly: Reduction of Pseudomonas aeruginosa ATCC 27853 infection induced TNFalpha levels in BALB/c mouse plasma after 24 hrs by ELISA. It counts as functional, organism-based. The procedure, abridged:
as §1

For assay [4], the system named is Pseudomonas aeruginosa. Put plainly: Reduction of Pseudomonas aeruginosa clinical isolate infection induced endotoxin levels in BALB/c mouse plasma after 24 hrs by ELISA. It counts as functional, organism-based.
Assay [5] relates to Pseudomonas aeruginosa. The experiment in a line: Reduction of Pseudomonas aeruginosa clinical isolate infection induced TNFalpha levels in BALB/c mouse plasma after 24 hrs by ELISA. It counts as functional, organism-based. In a few lines: as §1
The test system of assay [6] is Pseudomonas aeruginosa. The experiment in a line: Reduction of Pseudomonas aeruginosa clinical isolate infection induced IL6 levels in BALB/c mouse plasma after 24 hrs by ELISA. It counts as functional, organism-based. In a few lines:
as §1

The subject of assay [7] is Pseudomonas aeruginosa. The experiment in a line: Antimicrobial activity against Pseudomonas aeruginosa ATCC 27853 by broth microdilution method. It counts as functional. In a few lines: (§2)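 CLSI broth microdilution in Mueller-Hinton broth with an inoculum of 5 × 10^5 CFU/ml, incubated 18 h at 37°C in air. Plates were shaken throughout when the peptide was tested. The MIC was the lowest concentration inhibiting visible growth. Run in triplicate.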

The test system of assay [8] is Pseudomonas aeruginosa. The experiment in a line: Antimicrobial activity against Pseudomonas aeruginosa clinical isolates by broth microdilution method. It is filed as functional. The procedure, abridged: as §2
For orientation: In broth dilution the organism is exposed to a series of concentrations in liquid medium.

The test system of assay [9] is Pseudomonas aeruginosa. Put plainly: Effect on Pseudomonas aeruginosa ATCC 27853 induced sepsis in BALB/c mouse assessed as mortality at 20 mg/kg, iv for 72 hrs. It is filed as functional. The procedure, abridged: (§3)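 Male BALB/c mice, 25–30 g, housed singly, anesthetized with ketamine 30 mg/kg im. Log-phase bacteria (grown in brain heart infusion broth, resuspended in saline) given iv via tail vein, 2.0 × 10^7 CFU. Drug at 1 or 20 mg/kg iv immediately post-challenge; saline controls. 20 mice/group; lethality over 72 h, compared by Fisher's exact test.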

Assay [10] has as its system Pseudomonas aeruginosa. The experiment in a line: Effect on Pseudomonas aeruginosa clinical isolate induced sepsis in BALB/c mouse assessed as mortality at 20 mg/kg, iv for 72 hrs. It counts as functional. In a few lines: as §3
Assay [11] concerns Pseudomonas aeruginosa. The experiment in a line: Antibacterial activity against Pseudomonas aeruginosa ATCC 27853 infected in BALB/c mouse blood at 20 mg/kg, iv after 24 hrs. It counts as functional. The procedure, abridged: (§4)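 Male BALB/c mice (25–30 g) were anesthetized with ketamine 30 mg/kg i.m. They were challenged via the tail vein with 2.0 × 10^7 CFU log-phase bacteria in saline. Drug or saline was given i.v. immediately after challenge, 20 mice per group. Tail-vein blood was taken at 24 h, serially diluted and plated on blood agar for 48 h at 35°C, and CFU were counted. Detection limit was 10 CFU/ml.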

For assay [12], the system named is Pseudomonas aeruginosa. The experiment in a line: Antibacterial activity against Pseudomonas aeruginosa clinical isolates infected in BALB/c mouse blood at 20 mg/kg, iv after 24 hrs. It counts as functional. The procedure, abridged: as §4
Assay [13] has as its system Pseudomonas aeruginosa. Put plainly: Effect on Pseudomonas aeruginosa ATCC 27853 induced sepsis in BALB/c mouse assessed as mortality at 1 mg/kg, iv for 72 hrs. It is filed as functional. The procedure, abridged:
as §3

For assay [14], the system named is Pseudomonas aeruginosa. The experiment in a line: Effect on Pseudomonas aeruginosa clinical isolate induced sepsis in BALB/c mouse assessed as mortality at 1 mg/kg, iv for 72 hrs. It is filed as functional. In a few lines: as §3
In assay [15] the test system is Pseudomonas aeruginosa. The experiment in a line: Antibacterial activity against Pseudomonas aeruginosa ATCC 27853 infected in BALB/c mouse blood at 1 mg/kg, iv after 24 hrs. It is filed as functional. The procedure, abridged:
as §4

For assay [16], the system named is Pseudomonas aeruginosa. The experiment in a line: Antibacterial activity against Pseudomonas aeruginosa clinical isolates infected in BALB/c mouse blood at 1 mg/kg, iv after 24 hrs. It is filed as functional. The procedure, abridged:
as §4

For `CC[C@H](C)[C@H](NC(=O)CNC(=O)[C@H](CCCNC(=N)N)NC(=O)[C@H](Cc1ccc(O)cc1)NC(=O)[C@H](CS)NC(=O)[C@@H](NC(=O)[C@H](CCCNC(=N)N)NC(=O)[C@H](Cc1ccccc1)NC(=O)[C@H](CS)NC(=O)[C@H](Cc1c[nH]c2ccccc12)NC(=O)[C@@H](N)CCCCN)C(C)C)C(=O)N[C@@H](CS)C(=O)N[C@@H](Cc1ccc(O)cc1)C(=O)N[C@@H](CCCNC(=N)N)C(=O)N[C@@H](CCCCN)C(=O)N[C@@H](CS)C(=O)NC(CCCNC(=N)N)C(N)=O` (single isomer, unassigned) [TACHYPLESIN III], the outcome in assay [1], in assay [2], in assay [3], in [4], in [5] and in assay [6] was Active.

In the case of `C[C@@H](O)[C@H]1C(=O)N2C(C(=O)O)=C(SCCNC=N)C[C@H]12` [IMIPENEM ANHYDROUS], the MIC in assay [7] was determined as 0.5 µg/mL (≈ 1.67 µM); in assay [8], 32 µg/mL (≈ 107 µM). For the same compound, the figures for the Activity in assay [9] and in assay [10] were 30% and 80%, respectively. Besides, the CFU was 2.8 10^3/ml in [11] and 8.7 10^6/ml in [12].

COLISTIN: the MIC in assay [7] is 4 µg/mL; in [8], 8 µg/mL. Moreover, the Activity in assay [13] is 40%; in assay [14], 30%. Also, the figures for the CFU in assay [15] and in assay [16] were 6 10^4/ml and 1.4 10^4/ml, respectively. The result in [1], in [2], in assay [3], in assay [4], in assay [5] and in assay [6] was Active.
